# Only a selection was taken, and hits are over-represented in it overall.
# INS-1E rescue = rescue of cytokine-induced death in INS-1E beta cells. protection from cytokine-induced ATP loss, % at 10 µM. 20,000 compounds, 0.1% hits. INS-1E cytokine-induced death, ATP luminescence, 48 h; normalised: neutral wells 0, positive control 100;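 active = mean replicate protection from cytokine-induced ATP loss at least 50% and at least 75% of replicates each reaching 50%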
#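 assay system = INS-1E rat insulinoma cells | amount = 8000 cells per well | medium = phenol-red-free RPMI with 5% fetal bovine serum | doses = one compound concentration, pin transfer | timing = 48 h cytokine plus compound treatment, 10 min reagent incubation | also added = IL-1β, TNF-α and IFN-γ cytokine mix | signal = CellTiter-Glo luminescence measuring cellular ATP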
# T cruzi intra = intracellular Trypanosoma cruzi inhibition | AID 651903 | intracellular Trypanosoma cruzi in host cells, plate reader | 22,000 compounds, 4.9% hits | activity score (inhibition), % at 5.01 µM; in the data active = activity score above about 55%;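 note: parasites and compound incubated about four days before reading; 0% = median of neutral control wells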
# YB-1 expr inh = YB-1 expression inhibition; U2OS, qRT-PCR YB-1 vs CDIP delta delta Cp, 16 h; stronger effect = higher value; zero = DMSO, each unit about twofold; delta delta Cp (YB-1 minus CDIP) (test concentration not listed); 30,000 compounds, 0.37% hits;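 active = delta delta Cp rounded down to an integer at or above 3, about 3 SD of DMSO wells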;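 note: higher means less YB-1 transcript or more CDIP transcript relative to DMSO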
# An asterisk follows results filed as active; nt = no result given.
SMILES,INS-1E rescue,T cruzi intra,YB-1 expr inh
C[C@@H]1CCCCO[C@@H](CN(C)C(=O)Nc2ccc(C(F)(F)F)cc2)[C@@H](C)CN([C@H](C)CO)C(=O)c2cc(NC(=O)Nc3ccccc3)ccc2O1,-6,64*,0.1
COc1ccc(NC(=O)Nc2ccc3c(c2)CC(=O)N([C@@H](C)CO)C[C@@H](C)[C@@H](CN(C)Cc2ccc(Oc4ccccc4)cc2)O3)cc1,-12,60*,0.0029
CC12CC3(C)CC(C)(C1)CC(C(=O)O)(C2)C3,nt,nt,-0.69
Cc1ccc(S(=O)(=O)N(C)C[C@H]2OCCCC[C@@H](C)Oc3ccc(NC(=O)Nc4ccc(C(F)(F)F)cc4)cc3C(=O)N([C@H](C)CO)C[C@@H]2C)cc1,-61,64*,0.086
Cn1c(N2C(=O)c3cccc4cccc(c34)C2=O)nc2ccccc21,nt,nt,0.26
CCOC(=O)CN1C(=O)C2(C(C#N)=C(N)Oc3n[nH]c(C)c32)c2ccccc21 (stereo unspecified),nt,nt,0.44
Cc1ccc(S(=O)(=O)Nc2ccc3c(c2)C(=O)N([C@H](C)CO)C[C@H](C)[C@H](CN(C)S(=O)(=O)c2ccccc2)O3)cc1,nt,74*,0.24
O=C(O)c1cc(=O)[nH]c2c(C(F)(F)F)cccc12,nt,nt,-0.038
CCOC(=O)CC1Sc2ccccc2N=C1SCC(=O)Nc1cccc(C(F)(F)F)c1 (stereo unspecified),nt,nt,1.1
CCN(CC)C(=O)C1Sc2nnc(-c3ccccc3)n2NC1c1ccc(C)cc1 (stereo unspecified),nt,nt,-0.079
C[C@@H]1CN([C@H](C)CO)C(=O)Cc2cc(NC(=O)Nc3cccc4ccccc34)ccc2O[C@@H]1CN(C)C(=O)Nc1ccc(C(F)(F)F)cc1,-6,26,0.38
C[C@@H]1CCCCO[C@@H](CN(C)CC2CCCCC2)[C@@H](C)CN([C@H](C)CO)C(=O)c2cc(NC(=O)Nc3ccccc3)ccc2O1,-15,52,-0.037
COc1ccc(C2OCC3C(c4cc(OC)c5c(c4)OCO5)OCC23)cc1OC (stereo unspecified),nt,nt,5*
Cc1ccc(CC(=S)N2CCOCC2)cn1,nt,nt,-0.27
Cc1cc(C)cc(-n2c(C)cc(/C=C3\SC(=O)NC3=O)c2C)c1,nt,nt,-0.053
COc1ccc(C(=O)NCc2ccc(C#N)cc2)cc1OC,nt,nt,0.96
O=C(/C=C/c1ccccc1)C1C(=O)C(=O)N(c2ccccc2)C1c1ccccc1 (stereo unspecified),nt,nt,0.026
O=C(c1cccc(Cl)c1)N1CCOCC1,nt,nt,0.18
N=c1ccccn1CC(O)c1ccccc1 (stereo unspecified),nt,nt,-0.56
C[C@H]1CN([C@@H](C)CO)C(=O)c2cccc(NC(=O)Nc3ccc(F)cc3)c2O[C@@H]1CN(C)Cc1ccc(C(=O)Nc2ccccc2N)cc1,4,67*,-0.34
C[C@H](CO)N1C[C@H](C)[C@@H](CN(C)Cc2ccc(Oc3ccccc3)cc2)Oc2c(NC(=O)c3nc4ccccc4s3)cccc2C1=O,-26,66*,1.4
CCCCC1(COC(=O)c2ccc(OC)cc2)C(=O)N(c2ccccc2)N(c2ccccc2)C1=O,nt,nt,1.1
C[C@@H]1CN([C@H](C)CO)C(=O)c2cccc(NS(=O)(=O)c3ccc(F)cc3)c2O[C@H]1CN(C)Cc1ccc(C(=O)Nc2ccccc2N)cc1,5,41,0.13
C[C@@H]1CN([C@H](C)CO)C(=O)c2cccc(NC(=O)c3nc4ccccc4s3)c2O[C@H]1CN(C)C(=O)Nc1ccc(C(F)(F)F)cc1,-2,61*,-0.29
C[C@H]1CN([C@@H](C)CO)C(=O)c2cc(NC(=O)NC3CCCCC3)ccc2O[C@@H]1CN(C)Cc1ccc2c(c1)OCO2,-8,-5,0.12
C[C@H]1CN([C@@H](C)CO)C(=O)c2cccc(NC(=O)c3ccncc3)c2O[C@H]1CN(C)Cc1ccccc1,3,81*,0.095
COc1ccc(C2=CC(c3ccccc3)c3ccccc3O2)cc1OC (stereo unspecified),nt,nt,0.14
C[C@H]1CN([C@@H](C)CO)C(=O)c2cc(NC(=O)Nc3ccccc3)ccc2O[C@H]1CN(C)Cc1ccc2c(c1)OCO2,nt,52*,-0.45
C[C@@H]1CCCCO[C@H](CN(C)C(=O)Nc2ccc(C(F)(F)F)cc2)[C@@H](C)CN([C@H](C)CO)C(=O)c2cc(NC(=O)c3ccccc3)ccc2O1,-8,59*,0.39
N#Cc1c(N)nc(Sc2ccc(Cl)cc2)c(C#N)c1-c1ccccc1,nt,nt,0.33

# Assay outcomes as filed in PubChem BioAssay.
